Source: PubChem BioAssay (Broad Institute)
GSIS activator: GLuc luminescence reporter in INS-1E cells, primary screen for activators of glucose-dependent secretion of insulin; activation, % at 16.6 µM; INS-1E GLuc reporter insulin secretion, 2-3 h; 370,000 compounds, 0.61% hits;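 active means lowest replicate activation of at least 40%, so every replicate reaches that level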
CDK5 inh: CDK5/p35 (human) kinase inhibition; Q00535+Q15078; Recombinant CDK5/p35, ADP-Glo luminescence, 60 min; inhibition, % at 10 µM; 330,000 compounds, 0.01% hits;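 active means highest replicate inhibition of at least 50% and at least 75% of replicates reaching 50%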
Env fusion inh: blocks HIV Env-driven cell-cell fusion; AID 651610; 360,000 compounds, 1.1% hits; inhibition, % at 12.3 µM; HeLa-JRFL Env/CEM21 cell fusion, luciferase;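 active means mean replicate inhibition score of at least 50 and every replicate individually at or above 50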
dFosB act: mouse delta FosB homodimer activation | 340,000 compounds, 0.99% hits | AID 493131 | purified delta FosB, TAMRA-CDK5 oligo fluorescence polarization; percent of positive-control signal above neutral wells | activation, % at 25 µM;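 active means mean activation above about 17%, with every replicate also reaching it, limit read from the data, passing the limit was not always enough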
Target sequence (P13346 whole entry, looked up): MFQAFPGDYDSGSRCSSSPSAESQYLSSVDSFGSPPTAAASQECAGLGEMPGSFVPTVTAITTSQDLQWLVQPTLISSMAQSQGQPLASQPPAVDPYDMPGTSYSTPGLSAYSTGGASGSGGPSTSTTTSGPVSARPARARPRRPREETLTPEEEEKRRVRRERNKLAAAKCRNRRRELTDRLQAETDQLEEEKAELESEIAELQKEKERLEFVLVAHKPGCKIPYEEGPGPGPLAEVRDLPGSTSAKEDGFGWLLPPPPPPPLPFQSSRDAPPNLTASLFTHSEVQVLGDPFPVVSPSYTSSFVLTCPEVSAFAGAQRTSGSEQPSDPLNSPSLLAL
PAX8 inh HTS: inhibitors of PAX8 transcriptional activity in RMG-I cells | RMG-I TPO-luciferase reporter, SteadyGlo, 24 h | 360,000 compounds, 1.2% hits | inhibition, % at 12.6 µM;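 active means mean replicate inhibition at least 60% with every replicate also reaching 60%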;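 further: luciferase light reporting Pax8 driven TPO promoter activity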
Cneo AK release: Cryptococcus neoformans lysis via adenylate kinase release. 360,000 compounds, 0.2% hits. C. neoformans lysis, adenylate kinase release luminescence, 4 h; normalised: neutral wells 0, clomiphene wells 100. AID 651654. lysis activity, % at 15 µM;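 active means mean lysis activity across replicates of at least 80%, whatever share of replicates individually reach that level; inactive means mean lysis activity below 80%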
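Assay system: C. neoformans cells. Amount: yeast cell density of 5 × 10^6 cells/mL. Technique: AK luminescence. Buffer or medium: YPD. Times: static 4 h at 37 °C with compound, 1 h detection. Dosing: single-point compound dose. Read-out: lysis from increased AK signal.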
A number is an active result; n = inactive; u = inconclusive; x = no result given; [ ] = remark or other dose. Most compounds without a hit are left out; they make up all but 2.9% or so of the library.

SMILES	GSIS activator	CDK5 inh	Env fusion inh	dFosB act	PAX8 inh HTS	Cneo AK release
C[C@H]1CN([C@@H](C)CO)C(=O)c2cc(NC(=O)NC3CCCCC3)ccc2O[C@H]1CN(C)Cc1ccc(C(F)(F)F)cc1	n	x	x	x	x	n
O=C(CSC1CN(C(c2ccccc2)c2ccccc2)C1)N/N=C/c1ccc(Cl)cc1Cl	n	n	65	n	n	x
COCCOC(=O)N1C(=O)[C@@]2(c3ccccc31)[C@H](c1ccccc1OCCO)N1[C@H](c3ccccc3)[C@H](c3ccccc3)OC(=O)[C@H]1[C@@H]2C(=O)NC[C@H](O)c1ccccc1	x	x	n	x	109.2	n
COc1ccccc1C(=O)Nc1ccc(S(=O)(=O)N2CCOCC2)cc1	x	n	x	n	x	n
Nc1nc(CCl)nc(Nc2ccc3ccccc3c2)n1	n	n	n	n	98	x
Cc1cc(C(=O)N2CCN(c3ccc([N+](=O)[O-])cc3)CC2)co1	n	n	n	n	n	n
COc1ccc(NC(=O)Nc2ccc3c(c2)C(=O)N([C@@H](C)CO)C[C@H](C)[C@H](CN(C)S(=O)(=O)c2cccs2)OCCCC[C@@H](C)O3)cc1	n	x	n	x	x	n
CCC(=O)OCCNc1cc(Sc2nc3ccccc3s2)c2nonc2c1[N+](=O)[O-]	n	n	n	n	x	n
CC=Cc1ccc2n(c1=O)C[C@H]1[C@H](CO)[C@@H](C(=O)Nc3ccc(-c4ccccc4)cc3)[C@@H]2N1C (mixture of isomers)	n	x	x	x	n	n
C[C@@H]1CN([C@H](C)CO)C(=O)c2cc(NC(=O)Nc3ccc(C(F)(F)F)cc3)ccc2O[C@@H](C)CCCCO[C@H]1CN(C)Cc1ccc(C(F)(F)F)cc1	n	x	63.9[16.7 µM]	x	n	n
COc1ccc(C(=O)NCCc2ccc(Cl)cc2)cc1S(=O)(=O)N1CCCCC1C (stereo not given)	x	n	89	n	n	n
CO[C@@H]1CN(C)C(=O)c2ccc(NC(=O)C3CCC3)cc2OC[C@@H](C)N(C(=O)c2ccccc2)C[C@H]1C	n	x	x	x	n	n
C/C=C/c1cnc2c(c1)C(=O)N([C@H](C)CO)C[C@@H](C)[C@@H](CN(C)C(=O)C1CCCCC1)O2	n	x	n	x	x	95
CC(=O)N(Cc1c(C)nn(-c2ccccc2)c1Cl)c1ccc(Cl)cc1	x	n	n	n	n	n
Cc1cccc(Nc2nc(NCc3ccco3)c3ccccc3n2)c1	x	n	n	37.9	x	x
CC(C)CN(C(=O)COC(=O)Cc1ccc(Cl)cc1)c1c(N)n(Cc2ccccc2)c(=O)[nH]c1=O	n	n	n	n	x	n
COc1ccc(C(=O)N/N=C/c2ccc(OC)c(CN3CCN(c4ccc(F)cc4)CC3)c2)cc1	x	n	x	n	144	n
C/C=C/c1cnc2c(c1)C(=O)N([C@@H](C)CO)C[C@H](C)[C@H](CN(C)C(=O)C1CCCCC1)O2	n	x	n	x	x	n
Cc1ccc(C2CC(=O)c3cnc(N4CCc5ccccc5C4)nc3C2)cc1 (stereo not given)	x	n	67.5	n	x	n
CCOc1ccc(NC(=O)COC(=O)Cn2cnnn2)cc1OCC	44	n	x	n	x	n
C/C=C/c1ccc2c(c1)O[C@H](CN(C)C(=O)Nc1cc(F)ccc1F)[C@@H](C)CN([C@H](C)CO)S2(=O)=O	n	x	n	x	x	n
CCC(CC)CN1CCN=C1Nc1ccccc1	59	n	n	n	n	n
O=C1S/C(=C/c2ccc(N3CCOCC3)o2)C(=O)N1Cc1ccc(F)cc1	x	n	n	n	n	n
CC(C)C[C@H]1CNC(=S)N1C[C@H]1CCCN1C[C@H](Cc1ccc(O)cc1)N1C[C@H](Cc2ccccc2)N(CC2CCCCCC2)C1=S	n	x	94	x	n	n
Cc1ccc2c(c1)c(/C=C/c1cc[n+](C)cc1)c(C)n2C	n	n	n	n	u	n
COc1ccc(-c2ccc(SCC(=O)c3cccs3)nn2)cc1OC	42.9	n	n	n	n	x
Nc1nonc1C(=O)NCCNCc1cc(Br)ccc1OCc1ccccc1F	x	n	78	n	x	n
O=C(NC1CCN(Cc2ccccc2)CC1)c1ccc(Cn2c(=S)[nH]c3ccc(N4CCOCC4)cc3c2=O)cc1	n	n	n	34	n	n
CNC[C@@H]1Oc2ccc(N(C)C)cc2CC(=O)N([C@@H](C)CO)C[C@@H]1C	n	x	n	x	n	n
COc1cccc(C(=O)Nc2ccc3c(c2)OC[C@H](C)N(C(=O)C2CCCC2)C[C@H](C)[C@H](OC)CN(C)C3=O)c1	n	x	x	x	n	n
